Assay results reported in publication PMC2646257 (Journal of medicinal chemistry, 2009).
“And” between values parts separate entries of the source, which are not always exact repeats. Identical values can stand only once. Like-named read-outs stand apart in the source and are kept apart here.

Legend:
[1] = Stability in sodium phosphate buffer; type: physicochemical; settings: sodium phosphate buffer (0.15 M, pH 7.4), room temperature
Method in brief: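 Radioligand was incubated in 0.15 M sodium phosphate buffer, pH 7.4, at room temperature for 2 h and analysed by HPLC.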

[2] = Radiochemical stability of formulated radioligand; type: physicochemical; settings: formulated [^18F]9
[3] = Plasma free fraction, monkey; type: in vitro ADME; settings: two monkeys, one value each (n = 9 and n = 3)
Method in brief: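 Radioligand was added to plasma and placed on a centrifugal ultrafiltration unit. The unit was spun at 5000g, and all filter-unit components were counted for radioactivity to derive free fraction.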

PBR [4] = experiment: PET imaging in monkeys; type: in vivo, rhesus monkey; settings: monkey
Method in brief: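 Male rhesus monkeys (11–15 kg) received an i.v. bolus of radioligand (2.76–5.80 mCi; 0.068–0.276 μg/kg) and were scanned up to 300 min. In pre-block, PBR ligand (3 mg/kg i.v.) was given 24 min before radioligand and imaging ran 120 min. In displacement, one monkey received 1.28 mCi, then 3 mg/kg i.v. at 60 min, with 240 min scanning. Uptake was given as %SUV. Images were co-registered with T1 1.5-T MRI.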

[5] = Emergence of radiometabolites in monkey plasma in vivo; design: species or system rhesus monkey
Method in brief: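 Three male rhesus monkeys (11–15 kg) received i.v. bolus radioligand during four PET scans: three baseline and one pre-block (PBR ligand 3 mg/kg i.v., 24 min before). Arterial blood was drawn periodically from the femoral artery into heparin tubes and centrifuged. Plasma (1 mL) was mixed with acetonitrile (1.5 mL) and centrifuged. Supernatant was analysed by radio-HPLC for % parent and radiometabolites. Plasma concentration was expressed as %SUV.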

[6] = Stability to rat brain homogenate in vitro; type: in vitro ADME; settings: 37 °C, up to 60 min
Method in brief: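 Excised rat brain (1.70 g) was homogenized in 3 mL saline, spiked with 5 μCi radioligand and incubated at 37 °C. Aliquots (n = 6) were taken periodically up to 60 min into acetonitrile, centrifuged and analysed by radio-HPLC for % parent and radiometabolites. A second brain, homogenized in saline/acetonitrile before spiking, served as reference.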

[7] = Emergence of radiometabolites in rat plasma, brain and urine in vivo
Method in brief: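 Four rats (277–623 g) were kept under 1.5% isoflurane in oxygen at 37 °C. Two received NCA radioligand i.v. (0.812 or 1.32 mCi; >1.39 Ci/μmol) and were killed at 30 or 95 min. Two received carrier-added radioligand (0.86 or 0.89 mCi; ~0.13 Ci/μmol; saline with 10% ethanol, 5% Tween 80), had 5 mL saline i.p. 30 min before, and were killed at 60 min with urine collected. Plasma was deproteinized. Brain was homogenized on ice in saline/acetonitrile plus water and centrifuged. Analysis was by radio-HPLC.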

[8] = LC-MS-MS search for metabolites in rat brain, urine and plasma in vivo
Method in brief: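 Three rats under 1.5% isoflurane received non-radioactive test compound (2.26 ± 0.76 mg) via the penile vein over 9 min, in 0.9 mL saline with 10% ethanol and Cremophor EL or Tween 80. Urethras were clamped; saline 0.1 mL was given i.v. every 30 min. Blood and urine were taken at 60 or 115 min. Brain was homogenized twice in acetonitrile/water and spun at 10,000g for 10 min. Plasma was deproteinized with acetonitrile. Samples were stored at −70 °C and analysed by LC-MS-MS.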

PBR [9] = settings: cited from earlier work
[10] = mouse; cited from earlier work
[11] = type: in vitro ADME, rat; settings: 30 min
[12] = two rats, carrier-added, 60 min

SMILES: COc1ccc(OC)c(CN(C(=O)C[18F])c2ccccc2Oc2ccccc2)c1 [[^18F]9, [^18F]N-fluoroacetyl-N-(2,5-dimethoxybenzyl)-2-phenoxyaniline]
- time stable in buffer [1]: > 2 h
- time radiochemically stable [2]: at least 4 h
- plasma free fraction (fP) [3]: 3.5 ± 0.2% and 1.34 ± 0.1%
- defluorination (uptake of radioactivity into skull) (PBR [4]; PET images 60-120 min): does not defluorinate significantly
- maximal brain uptake (PBR [4]; choroid plexus of fourth ventricle, baseline, n = 4): 371 ± 89 % SUV
- proportion of brain radioactivity displaced (PBR [4]; choroid plexus, 1 (3 mg/kg i.v.) given 60 min after [^18F]9): up to 90%
- time for radiometabolite to reach half of plasma radioactivity ([5]; baseline, the one monkey also studied with pre-block): 24 min
- minor radiometabolite, share of total plasma radioactivity ([5]; monkey plasma, all samples except one): ≤ 4%
- peak plasma concentration of unchanged [^18F]9, pre-block versus baseline ([5]; monkey, %SUV, same monkey): ~18 fold
- time at which plasma is composed equally of radiometabolite and [^18F]9 ([5]; monkey, baseline experiments, n = 3): 31.1 ± 14.7 min
- time at which plasma is composed equally of radiometabolite and [^18F]9 ([5]; monkey, pre-block with 1 (3 mg/kg i.v.), 3 mg/kg): 4.0 min and 4 min
- minor radiometabolite, share of total plasma radioactivity ([5]; one monkey, one plasma sample at 60 min after injection): 8%
- unchanged radioligand after incubation [6]: > 99.2%
- [^18F]9 as share of plasma radioactivity ([7]; rat, NCA, mass dose 0.85 μg/kg, 30 min, n = 2): 12.5%
- minor radiometabolite, share of total radioactivity ([7]; second rat, NCA, mass dose 3.78 μg/kg): < 5%
- minor radiometabolite, share of brain radioactivity [7, 12]: < 5%
- minor radiometabolite, share of plasma radioactivity [7, 12]: < 3%
- minor radiometabolite, share of urine radioactivity [7, 12]: 9.9 ± 2.2%

SMILES: COc1ccc(OC)c(CN(C(=O)CF)c2ccccc2Oc2ccccc2)c1 [compound 9, N-Fluoroacetyl-N-(2,5-dimethoxybenzyl)-2-phenoxyaniline]
- unchanged 9 in urine by LC-MS-MS [8]: not detected
- unchanged 9 in brain and plasma by LC-MS-MS ([8]; sampled at 115 min after administration): detected
- selectivity for PBR (PBR [9]): selective for PBR

SMILES: COc1ccc(OC[18F])c(CN(C(C)=O)c2cc(F)ccc2Oc2ccccc2)c1 [[^18F]4]
- defluorination [10]: rapidly defluorinated

SMILES: O=C(C[18F])Nc1ccccc1Oc1ccccc1 [[^18F]11, [^18F]2-fluoro-N-(2-phenoxyphenyl)acetamide]
- conversion into polar radiometabolite(s) ([11]; rat brain homogenate): > 99.9%
- conversion into polar radiometabolite(s) ([11]; rat whole blood): > 99.9%
